# Tested on: Fibroblast
# Test: Multiplex assay against human fibroblast
# Type: toxicity, cell-based
# How it was run: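 Live cells were stained at seeding with Hoechst33342, BioTracker Green Microtubule Cytoskeleton Dye, MitoTracker Red and Annexin V Alexa Fluor 680. Following compound addition, they were imaged on a CQ1 microscope at 37°C and 5% CO2 and gated by CellPathfinder machine learning into Hoechst high-intensity objects or normal cells, with normal cells split into healthy, pyknosed or fragmented nuclei and pyknosed cells into mitotic or apoptotic. Tubulin, mitochondrial-mass and membrane-permeability phenotypes are per cents of healthy-nucleus cells.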
# [1] = 12 h, 1 µM, compound concentration 1 uM, replicate 1
# [2] = 12 h, 1 µM, compound concentration 1 uM, replicate 2
# [3] = 12 h, 10 µM, compound concentration 10 uM, replicate 1
# [4] = 12 h, 10 µM, compound concentration 10 uM, replicate 2
# [5] = 24 h, 1 µM, compound concentration 1 uM, replicate 1
# [6] = 24 h, 1 µM, compound concentration 1 uM, replicate 2
# [7] = 24 h, 10 µM, compound concentration 10 uM, replicate 1
# [8] = 24 h, 10 µM, compound concentration 10 uM, replicate 2
# [9] = 48 h, 1 µM, compound concentration 1 uM, replicate 1
# [10] = 48 h, 1 µM, compound concentration 1 uM, replicate 2
# [11] = 48 h, 10 µM, compound concentration 10 uM, replicate 1
# [12] = 48 h, 10 µM, compound concentration 10 uM, replicate 2
structure (smiles),measurement,setting,value
CN(C)C(=O)/C(C#N)=C/c1ccc(-c2nc3cnc4[nH]ccc4c3n2C2CCCCC2)o1,Population Apoptotic (%),[1],67%
same,Population Fragmented Nuclei (%),[1],27%
same,Population Healthy Nuclei (%),[1],43%
same,Population Hoechst High Intensity Objects (%),[1],19%
same,Population Membrane Permeable-Phenotype (%),[1],26%
same,Population Mitochondria Different-Phenotype (%),[1],17%
same,Population Mitotic Cells (%),[1],32%
same,Population Normal (%),[1],80%
same,Population Pyknosed Nuclei (%),[1],29%
same,Population Tubulin-Different-Phenotype (%),[1],36%
same,Total Cell Count,[1],131
same,Population Apoptotic (%),[2],57%
same,Population Fragmented Nuclei (%),[2],4%
same,Population Healthy Nuclei (%),[2],87%
same,Population Hoechst High Intensity Objects (%),[2],2%
same,Population Membrane Permeable-Phenotype (%),[2],2%
same,Population Mitochondria Different-Phenotype (%),[2],6%
same,Population Mitotic Cells (%),[2],42%
same,Population Normal (%),[2],97%
same,Population Pyknosed Nuclei (%),[2],7%
same,Population Tubulin-Different-Phenotype (%),[2],24%
same,Total Cell Count,[2],75
same,Population Apoptotic (%),[3],51%
same,Population Fragmented Nuclei (%),[3],28%
same,Population Healthy Nuclei (%),[3],38%
same,Population Hoechst High Intensity Objects (%),[3],61%
same,Population Membrane Permeable-Phenotype (%),[3],22%
same,Population Mitochondria Different-Phenotype (%),[3],11%
same,Population Mitotic Cells (%),[3],48%
same,Population Normal (%),[3],38%
same,Population Pyknosed Nuclei (%),[3],32%
same,Population Tubulin-Different-Phenotype (%),[3],65%
same,Total Cell Count,[3],515
same,Population Apoptotic (%),[4],18%
same,Population Fragmented Nuclei (%),[4],20%
same,Population Healthy Nuclei (%),[4],62%
same,Population Hoechst High Intensity Objects (%),[4],54%
same,Population Membrane Permeable-Phenotype (%),[4],13%
same,Population Mitochondria Different-Phenotype (%),[4],63%
same,Population Mitotic Cells (%),[4],81%
same,Population Normal (%),[4],45%
same,Population Pyknosed Nuclei (%),[4],17%
same,Population Tubulin-Different-Phenotype (%),[4],70%
same,Total Cell Count,[4],91
same,Population Apoptotic (%),[5],43%
same,Population Fragmented Nuclei (%),[5],34%
same,Population Healthy Nuclei (%),[5],46%
same,Population Hoechst High Intensity Objects (%),[5],14%
same,Population Membrane Permeable-Phenotype (%),[5],33%
same,Population Mitochondria Different-Phenotype (%),[5],5%
same,Population Mitotic Cells (%),[5],56%
same,Population Normal (%),[5],85%
same,Population Pyknosed Nuclei (%),[5],19%
same,Population Tubulin-Different-Phenotype (%),[5],41%
same,Total Cell Count,[5],141
same,Population Apoptotic (%),[6],54%
same,Population Fragmented Nuclei (%),[6],5%
same,Population Healthy Nuclei (%),[6],84%
same,Population Hoechst High Intensity Objects (%),[6],4%
same,Population Membrane Permeable-Phenotype (%),[6],2%
same,Population Mitochondria Different-Phenotype (%),[6],10%
same,Population Mitotic Cells (%),[6],45%
same,Population Normal (%),[6],95%
same,Population Pyknosed Nuclei (%),[6],9%
same,Population Tubulin-Different-Phenotype (%),[6],36%
same,Total Cell Count,[6],81
same,Population Apoptotic (%),[7],35%
same,Population Fragmented Nuclei (%),[7],27%
same,Population Healthy Nuclei (%),[7],25%
same,Population Hoechst High Intensity Objects (%),[7],61%
same,Population Membrane Permeable-Phenotype (%),[7],28%
same,Population Mitochondria Different-Phenotype (%),[7],18%
same,Population Mitotic Cells (%),[7],64%
same,Population Normal (%),[7],38%
same,Population Pyknosed Nuclei (%),[7],47%
same,Population Tubulin-Different-Phenotype (%),[7],64%
same,Total Cell Count,[7],606
same,Population Apoptotic (%),[8],44%
same,Population Fragmented Nuclei (%),[8],28%
same,Population Healthy Nuclei (%),[8],53%
same,Population Hoechst High Intensity Objects (%),[8],54%
same,Population Membrane Permeable-Phenotype (%),[8],12%
same,Population Mitochondria Different-Phenotype (%),[8],49%
same,Population Mitotic Cells (%),[8],55%
same,Population Normal (%),[8],45%
same,Population Pyknosed Nuclei (%),[8],17%
same,Population Tubulin-Different-Phenotype (%),[8],45%
same,Total Cell Count,[8],125
same,Population Apoptotic (%),[9],52%
same,Population Fragmented Nuclei (%),[9],33%
same,Population Healthy Nuclei (%),[9],37%
same,Population Hoechst High Intensity Objects (%),[9],15%
same,Population Membrane Permeable-Phenotype (%),[9],24%
same,Population Mitochondria Different-Phenotype (%),[9],8%
same,Population Mitotic Cells (%),[9],47%
same,Population Normal (%),[9],84%
same,Population Pyknosed Nuclei (%),[9],29%
same,Population Tubulin-Different-Phenotype (%),[9],46%
same,Total Cell Count,[9],143
same,Population Apoptotic (%),[10],100%
same,Population Fragmented Nuclei (%),[10],24%
same,Population Healthy Nuclei (%),[10],72%
same,Population Hoechst High Intensity Objects (%),[10],10%
same,Population Membrane Permeable-Phenotype (%),[10],14%
same,Population Mitochondria Different-Phenotype (%),[10],5%
same,Population Mitotic Cells (%),[10],0%
same,Population Normal (%),[10],89%
same,Population Pyknosed Nuclei (%),[10],2%
same,Population Tubulin-Different-Phenotype (%),[10],24%
same,Total Cell Count,[10],119
same,Population Apoptotic (%),[11],37%
same,Population Fragmented Nuclei (%),[11],28%
same,Population Healthy Nuclei (%),[11],28%
same,Population Hoechst High Intensity Objects (%),[11],62%
same,Population Membrane Permeable-Phenotype (%),[11],30%
same,Population Mitochondria Different-Phenotype (%),[11],11%
same,Population Mitotic Cells (%),[11],62%
same,Population Normal (%),[11],37%
same,Population Pyknosed Nuclei (%),[11],42%
same,Population Tubulin-Different-Phenotype (%),[11],57%
same,Total Cell Count,[11],650
same,Population Apoptotic (%),[12],57%
same,Population Fragmented Nuclei (%),[12],31%
same,Population Healthy Nuclei (%),[12],57%
same,Population Hoechst High Intensity Objects (%),[12],43%
same,Population Membrane Permeable-Phenotype (%),[12],9%
same,Population Mitochondria Different-Phenotype (%),[12],9%
same,Population Mitotic Cells (%),[12],42%
same,Population Normal (%),[12],56%
same,Population Pyknosed Nuclei (%),[12],11%
same,Population Tubulin-Different-Phenotype (%),[12],62%
same,Total Cell Count,[12],307
